Converted amounts (≈) assume the structure as drawn. The source made the active and inactive calls. The rule behind the calls is not given here.
Legend:
MRC5 = experiment: Cytotoxicity against human MRC5 cells assessed as reduction in cell viability after 24 hrs by fluorescence assay; format: cell-based; conditions: MRC5, 24 h
How it was run: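 MRC-5 human lung fibroblasts; cytotoxicity reported as IC50.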

[1] = test system: Mycobacterium tuberculosis; experiment: Growth inhibition of Mycobacterium tuberculosis H37Rv exposed to plasma from BALB/c mouse treated with 300 mg/kg, po administered through microemulsion vehicle as single oral dose per gavage after 4 hrs by Resazurin microtiter assay; format: functional; conditions: read-out: GI
How it was run: (§1)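 The microemulsion was 10% cholesterol, 10% phosphatidylcholine/sodium oleate/polyoxyl 40 hydrogenated castor oil (3:6:8) and 80% phosphate buffer pH 7.4. Plasma taken at 0.3, 1, 2 or 4 h was tested by REMA for % Mtb growth inhibition, and plasma level was estimated against the in-vitro REMA MIC.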

[2] = test system: Mycobacterium tuberculosis; experiment: Downregulation of hspR gene in Mycobacterium tuberculosis H37Rv at 2 times MIC90 after 4 hrs by microarray analysis; format: functional
[3] = Apparent permeability from basolateral to apical side in human Caco2 cells by LC-MS/MS analysis; format: ADME, cell-based; conditions: caco-2
How it was run: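 Caco-2 monolayer permeability measured in both directions (apical-to-basolateral and basolateral-to-apical); result given as apparent permeability coefficient Papp in cm/s.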

[4] = test system: Mycobacterium tuberculosis; experiment: Growth inhibition of Mycobacterium tuberculosis H37Rv exposed to plasma from BALB/c mouse treated with 300 mg/kg, po administered through microemulsion vehicle as single oral dose per gavage after 0.3 hrs by Resazurin microtiter assay; format: functional; conditions: read-out: GI; how it was run: as §1
Mus musculus [5] = experiment: Nephrotoxicity in BALB/c mouse assessed as change in kidney morphology at 200 mg/kg, po qd administered via gavage after 10 days by hematoxylin and eosin staining based analysis; format: toxicity, organism-based; conditions: in vivo, 240 h
How it was run: (§2)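 BALB/c mice dosed orally by gavage once daily at 200 mg/kg; liver and kidney sections stained with H&E and examined for tissue morphology.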

Mus musculus [6] = experiment: Toxicity in BALB/c mouse assessed as behavioral parameter changes (hippocratic screening) at 200 mg/kg, po qd administered via gavage after 10 days; format: organism-based; conditions: in vivo, 240 h
How it was run: (§3)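 Mice given one daily oral gavage dose of 200 mg/kg body weight for 10 days with daily behavioural monitoring (hippocratic screening); heart, lung, spleen, kidney and liver weights compared with controls by ANOVA and Dunnett's test, p < 0.05.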

[7] = test system: Mycobacterium tuberculosis; experiment: Antitubercular activity against replicating stage Mycobacterium tuberculosis H37Rv ATCC 27294 after 7 days by Resazurin microtiter assay; format: functional; conditions: H37Rv ATCC 27294, 168 h
[8] = test system: Mycobacterium tuberculosis; experiment: Antitubercular activity against Mycobacterium tuberculosis H37Rv ATCC 27294 in presence of 10% fetal bovine serum; format: functional
[9] = n-Octanol/water partition coefficient, log P of the compound by HPLC analysis; format: physicochemical
How it was run: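 Log P from n-octanol/water partition coefficient determined by HPLC method.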

[10] = Stability of the compound in PBS assessed as parent compound remaining at pH 5.5 after 24 hrs by HPLC-UV analysis; format: physicochemical; conditions: read-out: Stability
[11] = test system: Mycobacterium tuberculosis; experiment: Antitubercular activity against Mycobacterium tuberculosis H37Rv ATCC 27294 in presence of 4% fetal bovine serum; format: functional
[12] = test system: Mycobacterium tuberculosis; experiment: Upregulation of ribosomal protein gene in Mycobacterium tuberculosis H37Rv at 2 times MIC90 after 4 hrs by microarray analysis; format: functional
Mus musculus [13] = experiment: Hepatotoxicity in BALB/c mouse assessed as change in alanine aminotransferase level in plasma at 200 mg/kg, po qd administered via gavage after 10 days; format: toxicity, organism-based; conditions: in vivo, 240 h
[14] = test system: Mycobacterium tuberculosis; experiment: Antitubercular activity against Mycobacterium tuberculosis H37Rv ATCC 27294 under normal pH 6.8 condition; format: functional
Mus musculus [15] = experiment: Toxicity in BALB/c mouse assessed as change in liver weight at 200 mg/kg, po qd administered via gavage after 10 days; format: organism-based; conditions: in vivo, 240 h; how it was run: as §3
[16] = test system: Mycobacterium tuberculosis; experiment: Antitubercular activity against Mycobacterium tuberculosis H37Rv ATCC 27294 infected in mouse J774A.1 cells at 1.46 to 23.86 ug/ml after 3 days relative to control; format: functional
Mus musculus [17] = experiment: Hepatotoxicity in BALB/c mouse assessed as change in liver morphology at 200 mg/kg, po qd administered via gavage after 10 days by hematoxylin and eosin staining based analysis; format: toxicity, organism-based; conditions: in vivo, 240 h; how it was run: as §2
Mus musculus [18] = experiment: Toxicity in BALB/c mouse assessed as change in lung weight at 200 mg/kg, po qd administered via gavage after 10 days; format: organism-based; conditions: in vivo, 240 h; how it was run: as §3
[19] = test system: Mycobacterium tuberculosis; experiment: Growth inhibition of Mycobacterium tuberculosis H37Rv exposed to plasma from BALB/c mouse treated with 300 mg/kg, po administered through microemulsion vehicle as single oral dose per gavage after 2 hrs by Resazurin microtiter assay; format: functional; conditions: read-out: GI; how it was run: as §1
[20] = test system: Mycobacterium tuberculosis; experiment: Antitubercular activity against dormant stage Mycobacterium tuberculosis H37Rv ATCC 27294 incubated for 10 days in anaerobic condition followed by incubation for 28 hrs in ambient gaseous condition measured after day 11 by two fold serial dilution assay; format: functional
[21] = test system: Mycobacterium tuberculosis; experiment: Up-regulation of […] gene EF-G in Mycobacterium tuberculosis H37Rv at 2 times MIC90 after 4 hrs by microarray analysis; format: functional
Mus musculus [22] = experiment: Hepatotoxicity in BALB/c mouse assessed as change in aspartate aminotransferase level in plasma at 200 mg/kg, po qd administered via gavage after 10 days; format: toxicity, organism-based; conditions: in vivo, 240 h
Mus musculus [23] = experiment: Nephrotoxicity in BALB/c mouse assessed as change in urea level in blood at 200 mg/kg, po qd administered via gavage after 10 days; format: toxicity, organism-based; conditions: in vivo, 240 h
[24] = test system: Mycobacterium tuberculosis; experiment: Up-regulation of ATP synthase sub-units genes in Mycobacterium tuberculosis H37Rv at 2 times MIC90 after 4 hrs by microarray analysis; format: functional
[25] = Chemical stability in PBS at pH 7.4 assessed as drug degradation after 10 hrs by HPLC-UV analysis; format: physicochemical; conditions: read-out: Drug degradation
[26] = test system: Mycobacterium tuberculosis; experiment: Up-regulation of […] gene EF-Tu in Mycobacterium tuberculosis H37Rv at 2 times MIC90 after 4 hrs by microarray analysis; format: functional

Q: Which results are given for O=C(N/N=C/c1ccc2no[n+]([O-])c2c1)c1ccncc1?
A: IC50 (MRC5): 519 µM; inhibition in vivo at 300 mg/kg [1]: 51.3%; Activity [2]: Active; Papp [3]: 3.9 ×10⁻⁶ cm/s; inhibition in vivo at 300 mg/kg [4]: 65.7%; Activity (Mus musculus [5]): Non-Toxic; Activity (Mus musculus [6]): Non-Toxic; MIC90 [7]: 1.1 to 5.84 µM (≈ 0.312 to 1.65 µg/mL); MIC90 [8]: 11.8 µM; logP [9]: 1.5; remaining at 24 h [10]: 67%; MIC90 [11]: 9.81 µM; Activity [12]: Active; Activity (Mus musculus [13]): Non-Toxic; MIC90 [14]: 5.47 µM (≈ 1.55 µg/mL); Activity (Mus musculus [15]): Non-Toxic; inhibition (INH) [16]: 90%; Activity (Mus musculus [17]): Non-Toxic; Activity (Mus musculus [18]): Non-Toxic; inhibition in vivo at 300 mg/kg [19]: 76%; MIC90 [20]: 6.62 µM (≈ 1.88 µg/mL); Activity [21]: Active; Activity (Mus musculus [22]): Non-Toxic; Activity (Mus musculus [23]): Toxic; Activity [24]: Active; degraded at 10 h [25]: 20%; Activity [26]: Active

— ChEMBL document CHEMBL4028867, “Design, Synthesis, and Characterization of N-Oxide-Containing Heterocycles with in Vivo Sterilizing Antitubercular Activity” (J Med Chem, 2017)
